Measurements reported in ChEMBL document CHEMBL4373725, “Structure Kinetics Relationships and Molecular Dynamics Show Crucial Role for Heterocycle Leaving Group in Irreversible Diacylglycerol Lipase Inhibitors” (J Med Chem, 2019).

How the values were obtained:
[1] = biological target: T1, Diacylglycerol lipase-alpha (Mus musculus, UniProt Q6WQJ1); experiment: Inhibition of mouse DAGL-alpha expressed in HEK293T cell membranes assessed as inhibition constant without pre-incubation, measured continuously from t=0 with 600 uM PNP-butyrate by surrogate substrate assay
T1 sequence (Q6WQJ1 whole entry): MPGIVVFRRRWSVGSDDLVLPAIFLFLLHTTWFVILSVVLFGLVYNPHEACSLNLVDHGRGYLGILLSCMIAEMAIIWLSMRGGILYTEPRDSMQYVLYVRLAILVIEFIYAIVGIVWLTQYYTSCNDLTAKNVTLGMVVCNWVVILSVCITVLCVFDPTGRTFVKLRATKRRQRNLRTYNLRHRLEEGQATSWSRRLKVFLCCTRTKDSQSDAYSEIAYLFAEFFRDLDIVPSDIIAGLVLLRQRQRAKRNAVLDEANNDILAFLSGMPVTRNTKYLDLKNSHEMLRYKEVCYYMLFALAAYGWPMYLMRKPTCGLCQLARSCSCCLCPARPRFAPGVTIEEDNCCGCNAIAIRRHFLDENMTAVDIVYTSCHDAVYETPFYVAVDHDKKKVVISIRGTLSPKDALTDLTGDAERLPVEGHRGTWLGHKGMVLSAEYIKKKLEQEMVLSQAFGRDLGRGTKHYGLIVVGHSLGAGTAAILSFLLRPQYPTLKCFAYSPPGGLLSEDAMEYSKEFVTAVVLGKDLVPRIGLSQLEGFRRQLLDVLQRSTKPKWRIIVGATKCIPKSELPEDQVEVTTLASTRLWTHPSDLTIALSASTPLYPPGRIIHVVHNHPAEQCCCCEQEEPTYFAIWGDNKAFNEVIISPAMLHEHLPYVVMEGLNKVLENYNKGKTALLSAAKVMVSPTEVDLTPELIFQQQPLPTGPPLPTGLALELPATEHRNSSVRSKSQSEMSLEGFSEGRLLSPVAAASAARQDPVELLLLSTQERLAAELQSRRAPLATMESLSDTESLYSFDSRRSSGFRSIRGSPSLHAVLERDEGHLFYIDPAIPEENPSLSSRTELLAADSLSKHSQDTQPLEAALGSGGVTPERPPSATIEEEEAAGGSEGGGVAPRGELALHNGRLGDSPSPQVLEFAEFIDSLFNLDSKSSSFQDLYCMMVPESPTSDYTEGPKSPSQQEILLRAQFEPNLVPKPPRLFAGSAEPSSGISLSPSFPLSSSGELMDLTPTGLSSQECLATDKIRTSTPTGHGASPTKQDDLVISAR

[2] = biological target: T1, Diacylglycerol lipase-alpha; experiment: Inhibition of mouse DAGL-alpha expressed in HEK293T cell membranes pre-incubated for 20 mins before PNP-butyrate substrate addition and measured after 30 mins by surrogate substrate assay; assay type: cell-based
Method in brief: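 mDAGL-α membrane fraction from transiently transfected HEK293T cells, at 0.05 μg/μL final, in 50 mM Hepes pH 7.2. Inhibitor in DMSO was preincubated 20 min, then PNP-butyrate was added (0.3 mM final; 5% DMSO final). After 30 min at 20 °C, OD was read at 420 nm. Background from 10 μM THL was subtracted and values normalized to DMSO control. Plates were kept if Z′ > 0.6. N = 2, n = 2.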

[3] = biological target: T2, Diacylglycerol lipase-alpha (Mus musculus) (UniProt Q6WQJ1); experiment: Inhibition of mouse DAGL-alpha expressed in HEK293T cell membranes assessed as inactivation constant measured continuously from t=0 without pre-incubation by kinetic PNP-butyrate substrate assay
T2 sequence (whole entry): T1 sequence (Q6WQJ1 whole entry)

[4] = biological target: T2, Diacylglycerol lipase-alpha (Mus musculus); experiment: Inhibition of mouse DAGL-alpha expressed in HEK293T cell membranes assessed as inactivation constant pre-incubated for 20 mins before PNP-butyrate substrate addition and measured after 30 mins by surrogate substrate assay; assay type: cell-based
[5] = Dissociation constant, pKa of the compound; assay type: physicochemical

| SMILES | Ki [1] [nM] | IC50 ([2]; read-out: pIC50 (converted)) [nM] | Kinact [3] [min⁻¹] | Kinact [4] [min⁻¹] | pKa [5] | IC50 ([2]; read-out: IC50) [nM] |
| --- | --- | --- | --- | --- | --- | --- |
| C#CCO[C@@H]1CC[C@H](Cc2ccccc2)N(C(=O)n2ncc(C(O)(c3ccc(F)cc3)c3ccc(F)cc3)n2)C1 | 0.27 | < 1 | 0.058 |  |  |  |
| O=C(N1CCCCC1Cc1ccccc1)n1cc(-c2ccc(-c3ccccc3)cc2)nn1 (stereo unspecified) | 0.35 | < 1 |  | 0.08 |  |  |
| O=C(N1CCCC[C@@H]1Cc1ccccc1)n1ncc(C(O)(c2ccc(F)cc2)c2ccc(F)cc2)n1 | 10.4 | 3.02 |  | 0.22 | 9.3 |  |
| O=C(N1CCCC[C@@H]1Cc1ccccc1)n1cnc(C(O)(c2ccc(F)cc2)c2ccc(F)cc2)c1 |  | > 31600 |  |  | 14.4 |  |
| O=C(N1CCCC[C@@H]1Cc1ccccc1)n1cc(C(O)(c2ccc(F)cc2)c2ccc(F)cc2)nn1 | 339 | 3.8 |  | 0.32 | 9.3 |  |
| O=C(N1CCCC[C@@H]1Cc1ccccc1)n1ccc(C(O)(c2ccc(F)cc2)c2ccc(F)cc2)n1 | 10800 |  |  | 0.08 | 14.2 | 210 |
| Cc1ccc(-c2cnc3nc(C(=O)CCCCCc4ccccc4)oc3c2)cc1 | 0.23 | 2.51 |  |  |  |  |
| O=C(N1CCCC[C@@H]1Cc1ccccc1)n1cnc(C(O)(c2ccc(F)cc2)c2ccc(F)cc2)n1 | 13800 |  |  | 0.075 | 10 | 3400 |
